# Experimental data published in ChEMBL document CHEMBL1157729, “Structure-activity relationship and mechanism of action studies of manzamine analogues for the control of neuroinflammation and cerebral infections” (J Med Chem, 2010).
# Legend:
# HeLa [1] = test: Cell cycle arrest in human HeLa cells assessed as decrease in G2/M phase accumulation at 5 uM after 24 hrs by FACS analysis; assay type: functional; set-up: scale not given: the % may be the effect or the level left
# Vero = test: Cytotoxicity against african green monkey Vero cells after 48 hrs by neutral red assay; assay type: cell-based; settings: chlorocebus sabaeus
# Outline: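 Vero cells seeded at 25,000/well and grown 24 h, then exposed to serially diluted samples for 48 h. Viable cells measured by neutral red assay, with doxorubicin as positive control. IC50 taken from dose-response curves.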
# Plasmodium berghei [2] = test: Antiplasmodial activity against Plasmodium berghei infected in mice (Mus musculus) at 10 mg/kg, perorally administered 1 day post infection for 3 days; assay type: functional; settings: route oral
# Plasmodium berghei [3] = test: Antiplasmodial activity against Plasmodium berghei NK65 infected in Swiss Webster mice (Mus musculus) assessed as average parasitaemia at 1.1 mg/kg, perorally administered 1 day after infection for 3 days measured after 7 days post infection; assay type: functional; settings: route oral
# [4] = Antineuroinflammatory activity in LPS-stimulated rat neonatal microglia assessed as inhibition of PMA-induced TXB2 production preincubated 15 mins prior to PMA challenge measured after 70 mins; assay type: functional, cell-based
# Plasmodium berghei [5] = test: Antiplasmodial activity against Plasmodium berghei NK65 infected in Swiss Webster mice (Mus musculus) assessed as average parasitaemia at 5 mg/kg, perorally administered 1 day after infection for 3 days measured after 10 days post infection; assay type: functional; settings: route oral
# Plasmodium berghei [6] = test: Antiplasmodial activity against Plasmodium berghei NK65 infected in Swiss Webster mice (Mus musculus) assessed as survivability at 10 mg/kg, perorally administered 1 day after infection for 3 days measured after 28 days post infection; assay type: functional; settings: route oral
# Plasmodium berghei [7] = test: Antiplasmodial activity against Plasmodium berghei NK65 infected in Swiss Webster mice (Mus musculus) assessed as parasitaemia cure at 1.1 mg/kg, perorally administered 1 day after infection for 3 days measured after 28 days post infection; assay type: functional; settings: route oral
# Outline: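 Male Swiss Webster mice (18-20 g), at least 5 per group, inoculated i.p. with 2×10^7 P. berghei NK-65-parasitized red cells from a donor mouse. Oral dosing (100 μl, in SSV or 0.01 M HCl dilutions) from day one post-infection on a 3-day schedule (modified Peters test). Giemsa-stained tail-blood smears read from day 5 to day 28. Cure means no parasitemia through day 28.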
# HeLa [8] = test: Cytotoxicity against human HeLa cells after 48 hrs by trypan blue exclusion assay; assay type: functional
# Plasmodium berghei [9] = test: Antiplasmodial activity against Plasmodium berghei NK65 infected in Swiss Webster mice (Mus musculus) assessed as average parasitaemia at 3.3 mg/kg, perorally administered 1 day after infection for 3 days measured after 28 days post infection; assay type: functional; settings: route oral
# Outline: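 Male Swiss Webster mice (18-20 g, ≥5/group) inoculated i.p. with 2×10^7 P. berghei NK-65 parasitized RBC; oral dosing (100 μl, SSV or dilute HCl vehicle) once daily for 3 days from day 1; Giemsa-stained tail blood smears days 5–28; inhibition is % decrease versus untreated controls on day 5.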
# Plasmodium berghei [10] = test: Antiplasmodial activity against Plasmodium berghei infected in mice (Mus musculus) at 5 mg/kg, perorally administered 1 day post infection for 3 days; assay type: functional; settings: route oral
# HeLa [11] = test: Cell cycle arrest in human HeLa cells assessed as increase in G0/G1 phase accumulation at 3 uM after 24 hrs by FACS analysis; assay type: functional
# Plasmodium berghei [12] = test: Antiplasmodial activity against Plasmodium berghei NK65 infected in Swiss Webster mice (Mus musculus) assessed as average parasitaemia at 100 mg/kg, perorally administered 1 day after infection measured after 7 days post infection; assay type: functional; settings: route oral
# Plasmodium berghei [13] = test: Antiplasmodial activity against Plasmodium berghei NK65 infected in Swiss Webster mice (Mus musculus) assessed as average parasitaemia at 3.3 mg/kg, perorally administered 1 day after infection for 3 days measured after 10 days post infection; assay type: functional; settings: route oral
# Plasmodium berghei [14] = test: Antiplasmodial activity against Plasmodium berghei NK65 infected in Swiss Webster mice (Mus musculus) assessed as parasitaemia cure at 200 mg/kg, perorally administered 1 day after infection measured after 28 days post infection; assay type: functional; settings: Plasmodium berghei, NK65, route oral
# Outline: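 Male Swiss Webster mice (18-20 g), at least 5 per group, were inoculated ip with 2×10^7 P. berghei NK-65-parasitized red cells from a donor mouse and given a single oral dose (100 μl). Stock was made in SSV or 0.1 M HCl and diluted in SSV or 0.01 M HCl. Parasitemia was read from Giemsa-stained tail blood smears from day 5 to day 28. Cure meant no parasitemia through day 28.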
# MDCK = test: Apparent permeability across apical to basolateral side of MDCK cells expressing MDR; assay type: ADME, cell-based, Canis lupus familiaris; settings: dog
# Outline: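 MDR-MDCK cells (passage 12-40) seeded at 75,000 cells/cm2 and grown 8 days on Transwell inserts to a monolayer. Bidirectional transport over 2 h in HBSS pH 7.4 with test substance at 50 μM and caffeine (5 μM) as standard. Donor and receiver samples quantified by LC-MS. Cumulative amount transported plotted against time to derive apparent permeability.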
# Plasmodium berghei [15] = test: Antiplasmodial activity against Plasmodium berghei NK65 infected in Swiss Webster mice (Mus musculus) assessed as average parasitaemia at 1.1 mg/kg, perorally administered 1 day after infection for 3 days measured after 10 days post infection; assay type: functional; settings: route oral
# HeLa [16] = test: Cell cycle arrest in human HeLa cells assessed as increase in S phase accumulation at 10 uM after 24 hrs by FACS analysis; assay type: functional
# HeLa [17] = test: Cell cycle arrest in human HeLa cells assessed as decrease in G2/M phase accumulation at 10 uM after 24 hrs by FACS analysis; assay type: functional; set-up: scale not given: the % may be the effect or the level left
# Plasmodium berghei [18] = test: Antiplasmodial activity against Plasmodium berghei NK65 infected in Swiss Webster mice (Mus musculus) assessed as inhibition of parasitaemia at 5 mg/kg, perorally administered 1 day after infection for 3 days measured after 5 days post infection; assay type: functional; settings: route oral
# Plasmodium berghei [19] = test: Antiplasmodial activity against Plasmodium berghei NK65 infected in Swiss Webster mice (Mus musculus) assessed as average parasitaemia at 50 mg/kg, perorally administered 1 day after infection measured after 7 days post infection; assay type: functional; settings: route oral
# Outline: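 Male Swiss Webster mice (18-20 g, ≥5/group) inoculated i.p. with 2×10^7 P. berghei NK-65 parasitized RBC, given a single oral dose (100 μl, SSV or dilute HCl vehicle); parasitemia by Giemsa-stained tail blood smears days 5–28; activity as % decrease versus untreated controls on day 5.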
# Plasmodium berghei [20] = test: Antiplasmodial activity against Plasmodium berghei infected in mice (Mus musculus) at 5 mg/kg, subcutaneously administered 1 day post infection for 3 days; assay type: functional; settings: route subcutaneous
# Plasmodium berghei [21] = test: Antiplasmodial activity against Plasmodium berghei NK65 infected in Swiss Webster mice (Mus musculus) assessed as average parasitaemia at 5 mg/kg, perorally administered 1 day after infection for 3 days measured after 28 days post infection; assay type: functional; settings: route oral
# Plasmodium berghei [22] = test: Antiplasmodial activity against Plasmodium berghei NK65 infected in Swiss Webster mice (Mus musculus) assessed as parasitaemia cure at 3.3 mg/kg, perorally administered 1 day after infection for 3 days measured after 28 days post infection; assay type: functional; settings: route oral
# Outline: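 Male Swiss Webster mice (18-20 g), at least 5 per group, inoculated i.p. with 2×10^7 P. berghei NK-65 parasitized red cells from a donor mouse. Oral dosing (100 μl, in SSV or dilute HCl) from day one after infection, three-day modified Peters suppressive schedule. Giemsa-stained tail blood smears from day 5 through day 28. Inhibition is % parasitemia drop on day 5 versus untreated controls. Cure means no parasitemia through day 28.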
# Plasmodium berghei [23] = test: Antiplasmodial activity against Plasmodium berghei NK65 infected in Swiss Webster mice (Mus musculus) assessed as average parasitaemia at 10 mg/kg, perorally administered 1 day after infection for 3 days measured after 7 days post infection; assay type: functional; settings: route oral
smiles,measurement,setting,value
O[C@]12C=C(c3nccc4c3[nH]c3ccccc34)[C@@H]3CCN(CCCC/C=C\CC1)C[C@@]31C[C@@H]3/C=C\CCCCN3[C@H]12 [MANZAMINE A],Activity,HeLa [1],14.3%
same,IC50,Vero,0.2 µg/mL
same,Activity,Plasmodium berghei [2],14.3 days
same,inhibition in vivo at 1.1 mg/kg,Plasmodium berghei [3],5.5%
same,IC50,[4],< 100 nM
same,inhibition in vivo at 5 mg/kg,Plasmodium berghei [5],7.8%
same,inhibition in vivo at 10 mg/kg,Plasmodium berghei [6],100%
same,inhibition in vivo at 1.1 mg/kg,Plasmodium berghei [7],0%
same,Activity,HeLa [8],2 µg/mL
same,inhibition in vivo at 3.3 mg/kg,Plasmodium berghei [9],53.9%
same,Activity,Plasmodium berghei [10],24.3 days
same,Activity,HeLa [11],56.2%
same,inhibition in vivo at 100 mg/kg,Plasmodium berghei [12],0%
same,inhibition in vivo at 3.3 mg/kg,Plasmodium berghei [13],4.3%
same,inhibition in vivo at 200 mg/kg,Plasmodium berghei [14],100%
same,Papp,MDCK,0.87 ×10⁻⁶ cm/s
same,inhibition in vivo at 1.1 mg/kg,Plasmodium berghei [15],11.5%
same,Activity,HeLa [16],59.1%
same,Activity,HeLa [17],13.6%
same,inhibition in vivo at 5 mg/kg,Plasmodium berghei [18],88%
same,inhibition in vivo at 50 mg/kg,Plasmodium berghei [19],0%
same,Activity,Plasmodium berghei [20],19.7 days
same,inhibition in vivo at 5 mg/kg,Plasmodium berghei [21],39.3%
same,inhibition in vivo at 3.3 mg/kg,Plasmodium berghei [22],25%
same,inhibition in vivo at 10 mg/kg,Plasmodium berghei [23],0.2%
